Data published in ChEMBL document CHEMBL3608246, “Novel benzidine and diaminofluorene prolinamide derivatives as potent hepatitis C virus NS5A inhibitors” (Eur J Med Chem, 2015).

Legend:
[1] = Cytotoxicity against human Huh7.5.1 cells; assay type: cell-based, Huh-7
Hepatitis C virus [2] = experiment: Antiviral activity against HCV genotype 2a JFH5a infected in human Huh7.5.1 cells transfected with JFH5a-Rluc-ad34 assessed as reduction in virus proliferation by luciferase reporter gene assay; assay type: functional, cell-based, Hepacivirus hominis, Huh-7
Hepatitis C virus [3] = experiment: Antiviral activity against HCV genotype 1b NK/R2AN infected in human Huh7.5.1 cells assessed as reduction in virus replication by luciferase reporter gene assay; assay type: functional, organism-based, Hepacivirus hominis, subtype 1b NK/R2AN, Huh-7
hERG (KCNH2) = hERG (KCNH2) (Homo sapiens, UniProt Q12809); experiment: Inhibition of human ERG at 10 uM by fluorescence polarization assay based ligand binding assay
[4] = Stability in human liver microsomes assessed as compound remaining at 1 uM after 0.5 hrs by LC-MS/MS method; assay type: ADME; conditions: read-out: Stability
Method in brief: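 Pooled human liver microsomal fraction with β-NADPH, compound at 1 µM, incubated over 30 min; remaining compound in supernatant quantified by LC-MS/MS.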

Cytochrome P450 1A2 = molecular target: T1, Cytochrome P450 1A2 (Homo sapiens, UniProt P05177); experiment: Inhibition of human CYP1A2 by luminometry; assay type: ADME
T1 sequence (P05177 whole entry): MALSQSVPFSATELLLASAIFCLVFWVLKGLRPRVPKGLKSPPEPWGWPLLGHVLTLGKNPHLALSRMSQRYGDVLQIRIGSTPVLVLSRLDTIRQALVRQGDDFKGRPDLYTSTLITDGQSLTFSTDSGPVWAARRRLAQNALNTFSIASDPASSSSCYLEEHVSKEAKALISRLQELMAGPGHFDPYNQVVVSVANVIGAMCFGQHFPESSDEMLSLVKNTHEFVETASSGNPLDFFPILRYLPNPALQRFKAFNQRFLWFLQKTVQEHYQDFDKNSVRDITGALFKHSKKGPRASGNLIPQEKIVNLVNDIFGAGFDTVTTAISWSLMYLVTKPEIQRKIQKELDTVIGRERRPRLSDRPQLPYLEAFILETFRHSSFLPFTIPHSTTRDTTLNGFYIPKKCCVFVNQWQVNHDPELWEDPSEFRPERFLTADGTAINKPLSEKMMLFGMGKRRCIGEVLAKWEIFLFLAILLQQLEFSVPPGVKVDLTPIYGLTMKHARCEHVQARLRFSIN
Method in brief: (§1)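 Human CYP1A2, 2C9, 2C19, 2D6 and 3A4 inhibition by P450-Glo luminescent assay per kit protocol; compounds at 100, 50, 10, 5, 1, 0.1 and 0.01 µM; luminometer read-out.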

Cytochrome P450 2C9 = Cytochrome P450 2C9 (Homo sapiens, UniProt P11712); experiment: Inhibition of human CYP2C9 by luminometry; assay type: ADME; method in brief: as §1
Cytochrome P450 2D6 = Cytochrome P450 2D6 (Homo sapiens, UniProt P10635); experiment: Inhibition of human CYP2D6 by luminometry; assay type: ADME; method in brief: as §1
Cytochrome P450 2C19 = Cytochrome P450 2C19 (Homo sapiens, UniProt P33261); experiment: Inhibition of human CYP2C19 by luminometry; assay type: ADME; method in brief: as §1
Cytochrome P450 3A4 = Cytochrome P450 3A4 (Homo sapiens, UniProt P08684); experiment: Inhibition of human CYP3A4 by luminometry; assay type: ADME; method in brief: as §1
[5] = Half life in Sprague-Dawley rat at 10 mg/kg, po by LC/MS/MS method; assay type: ADME, organism-based; conditions: in vivo
Method in brief: (§2)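 Sprague-Dawley rats, 2 male and 1 female per compound per route, parallel design. Vehicle 5% DMSO, 10% solutol, 85% HPBCD; IV 5 mg/kg bolus via tail vein, oral 10 mg/kg. Blood into K2-EDTA tubes at several time points, centrifuged, plasma analysed by LC/MS/MS; non-compartmental analysis.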

[6] = Oral bioavailability in Sprague-Dawley rat at 10 mg/kg by LC/MS/MS method; assay type: ADME, organism-based; conditions: in vivo; method in brief: as §2
[7] = Half life in Sprague-Dawley rat at 5 mg/kg, iv by LC/MS/MS method; assay type: ADME, organism-based; conditions: in vivo; method in brief: as §2
[8] = Stability in rat plasma assessed as compound remaining t 100 uM after 0.5 hrs by LC-MS/MS method; assay type: ADME, cell-free; conditions: read-out: Stability
Method in brief: (§3)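 Rat plasma pre-warmed 5 min at 37 °C, mixed with test compound from 100 µM stock (3 into 297 parts), incubated at 37 °C; sampled at 0, 15, 30, 60, 120 min, acetonitrile-precipitated, centrifuged 10 min, supernatant analysed by LC-MS/MS.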

[9] = Stability in rat plasma assessed as compound remaining at 100 uM after 1 hr by LC-MS/MS method; assay type: ADME, cell-free; conditions: read-out: Stability; method in brief: as §3
[10] = Stability in rat plasma assessed as compound remaining at 100 uM after 2 hrs by LC-MS/MS method; assay type: ADME, cell-free; conditions: read-out: Stability; method in brief: as §3
[11] = Hepatitis C virus, genotype 2a JFH5a, Huh-7
[12] = Hepatitis C virus, subtype 1b NK/R2AN, Huh-7

Sequence of Cytochrome P450 2C9 (P11712 whole entry): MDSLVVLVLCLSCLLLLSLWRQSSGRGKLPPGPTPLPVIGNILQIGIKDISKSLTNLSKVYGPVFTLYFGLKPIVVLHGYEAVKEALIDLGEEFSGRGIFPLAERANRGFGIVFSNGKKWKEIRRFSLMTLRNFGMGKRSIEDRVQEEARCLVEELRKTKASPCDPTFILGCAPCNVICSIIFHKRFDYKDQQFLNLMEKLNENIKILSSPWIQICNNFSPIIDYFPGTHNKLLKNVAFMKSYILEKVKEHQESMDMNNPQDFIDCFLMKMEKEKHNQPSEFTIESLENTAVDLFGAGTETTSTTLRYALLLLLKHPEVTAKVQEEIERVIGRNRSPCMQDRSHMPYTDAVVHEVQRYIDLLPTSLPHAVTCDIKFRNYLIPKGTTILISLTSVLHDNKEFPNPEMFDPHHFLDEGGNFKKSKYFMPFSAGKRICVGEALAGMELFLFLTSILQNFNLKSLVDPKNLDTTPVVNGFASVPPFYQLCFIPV
Sequence of Cytochrome P450 2D6 (P10635 whole entry): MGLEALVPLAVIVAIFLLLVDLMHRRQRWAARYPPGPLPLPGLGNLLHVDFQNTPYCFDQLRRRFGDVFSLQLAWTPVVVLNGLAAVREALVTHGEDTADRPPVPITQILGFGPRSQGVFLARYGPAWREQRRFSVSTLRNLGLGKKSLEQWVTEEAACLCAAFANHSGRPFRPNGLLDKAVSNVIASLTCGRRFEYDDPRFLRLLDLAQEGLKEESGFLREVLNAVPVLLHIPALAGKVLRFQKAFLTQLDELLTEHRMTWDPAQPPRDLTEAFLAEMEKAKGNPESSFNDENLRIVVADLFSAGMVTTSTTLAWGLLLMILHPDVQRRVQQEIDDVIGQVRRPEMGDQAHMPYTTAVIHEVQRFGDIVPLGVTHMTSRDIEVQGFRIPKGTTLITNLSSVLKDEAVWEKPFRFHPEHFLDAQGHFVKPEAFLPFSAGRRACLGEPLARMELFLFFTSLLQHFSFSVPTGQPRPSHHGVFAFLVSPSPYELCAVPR
Sequence of Cytochrome P450 3A4 (P08684 whole entry): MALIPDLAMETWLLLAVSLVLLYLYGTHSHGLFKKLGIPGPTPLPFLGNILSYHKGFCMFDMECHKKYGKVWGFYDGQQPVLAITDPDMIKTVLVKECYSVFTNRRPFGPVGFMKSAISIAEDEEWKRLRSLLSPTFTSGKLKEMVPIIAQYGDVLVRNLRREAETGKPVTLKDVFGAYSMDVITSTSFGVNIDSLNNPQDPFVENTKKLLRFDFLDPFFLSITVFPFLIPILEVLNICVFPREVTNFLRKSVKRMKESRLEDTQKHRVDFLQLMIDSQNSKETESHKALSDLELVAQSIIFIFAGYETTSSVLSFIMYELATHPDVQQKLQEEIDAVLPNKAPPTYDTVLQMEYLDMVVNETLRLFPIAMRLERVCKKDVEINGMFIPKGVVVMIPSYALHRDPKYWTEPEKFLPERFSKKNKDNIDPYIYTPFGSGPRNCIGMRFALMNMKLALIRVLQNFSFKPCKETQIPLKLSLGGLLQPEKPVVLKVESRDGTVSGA
Sequence of Cytochrome P450 2C19 (P33261 whole entry): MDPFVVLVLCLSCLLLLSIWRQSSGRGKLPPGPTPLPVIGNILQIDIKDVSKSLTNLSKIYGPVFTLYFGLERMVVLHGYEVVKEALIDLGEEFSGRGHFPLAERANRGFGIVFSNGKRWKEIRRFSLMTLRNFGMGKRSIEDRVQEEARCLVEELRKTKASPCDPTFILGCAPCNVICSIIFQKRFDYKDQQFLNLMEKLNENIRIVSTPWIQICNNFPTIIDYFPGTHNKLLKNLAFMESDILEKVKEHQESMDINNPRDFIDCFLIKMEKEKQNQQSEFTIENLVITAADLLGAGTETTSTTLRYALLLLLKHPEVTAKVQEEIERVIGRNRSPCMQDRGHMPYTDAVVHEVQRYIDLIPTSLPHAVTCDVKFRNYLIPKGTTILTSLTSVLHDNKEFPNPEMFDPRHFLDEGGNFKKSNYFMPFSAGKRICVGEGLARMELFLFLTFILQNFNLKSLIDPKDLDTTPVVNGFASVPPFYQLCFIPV
Sequence of hERG (KCNH2) (Q12809 whole entry): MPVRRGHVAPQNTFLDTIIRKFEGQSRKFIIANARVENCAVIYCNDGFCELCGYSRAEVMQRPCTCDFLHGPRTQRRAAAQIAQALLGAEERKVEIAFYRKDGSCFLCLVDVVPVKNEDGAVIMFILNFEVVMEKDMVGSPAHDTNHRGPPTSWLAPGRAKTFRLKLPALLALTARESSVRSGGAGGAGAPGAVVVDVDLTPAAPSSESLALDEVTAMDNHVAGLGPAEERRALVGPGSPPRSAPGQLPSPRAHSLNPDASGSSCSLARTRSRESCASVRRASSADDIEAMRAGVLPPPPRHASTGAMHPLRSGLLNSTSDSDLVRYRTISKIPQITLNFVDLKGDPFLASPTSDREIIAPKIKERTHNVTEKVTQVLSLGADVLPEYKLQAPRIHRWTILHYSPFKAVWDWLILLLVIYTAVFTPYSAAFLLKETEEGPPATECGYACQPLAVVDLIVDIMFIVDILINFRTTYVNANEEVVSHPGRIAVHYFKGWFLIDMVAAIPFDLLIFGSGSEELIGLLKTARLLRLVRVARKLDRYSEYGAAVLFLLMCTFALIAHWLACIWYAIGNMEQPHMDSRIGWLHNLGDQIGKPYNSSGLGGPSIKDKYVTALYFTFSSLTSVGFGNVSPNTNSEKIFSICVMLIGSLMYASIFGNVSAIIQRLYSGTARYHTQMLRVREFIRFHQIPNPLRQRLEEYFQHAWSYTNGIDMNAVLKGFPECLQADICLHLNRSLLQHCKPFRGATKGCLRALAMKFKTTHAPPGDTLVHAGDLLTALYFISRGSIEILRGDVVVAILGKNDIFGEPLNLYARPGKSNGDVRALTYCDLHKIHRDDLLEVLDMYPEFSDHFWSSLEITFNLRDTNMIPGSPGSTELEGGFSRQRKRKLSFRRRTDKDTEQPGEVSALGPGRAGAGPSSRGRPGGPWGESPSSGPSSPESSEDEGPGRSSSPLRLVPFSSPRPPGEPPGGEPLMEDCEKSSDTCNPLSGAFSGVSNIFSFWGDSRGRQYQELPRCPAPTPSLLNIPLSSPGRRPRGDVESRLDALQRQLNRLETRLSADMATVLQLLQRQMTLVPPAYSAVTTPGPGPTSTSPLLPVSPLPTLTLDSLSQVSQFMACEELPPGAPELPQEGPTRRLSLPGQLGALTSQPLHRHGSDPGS

COC(=O)N[C@@H](C(=O)N1CCC[C@H]1C(=O)Nc1ccc(-c2ccc(NC(=O)[C@@H]3CCCN3C(=O)[C@H](NC(=O)OC)c3ccccc3)cc2)cc1)c1ccccc1
CC50 [1]: > 25000 nM

COC(=O)N[C@@H](C(=O)N1CCC[C@H]1C(=O)Nc1ccc(-c2ccc(NC(=O)[C@@H]3CCCN3C(=O)[C@H](NC(=O)OC)c3ccccc3)c(C)c2)cc1C)c1ccccc1
EC50 (Hepatitis C virus [2]; [11]): 193 nM
EC50 (Hepatitis C virus [3]; [12]): 7.4 nM
CC50 [1]: > 25000 nM

COC(=O)N[C@@H](C(=O)N1CCC[C@H]1C(=O)Nc1ccc(-c2ccc(NC(=O)[C@@H]3CCCN3C(=O)[C@H](NC(=O)OC)c3ccccc3)cc2C(F)(F)F)c(C(F)(F)F)c1)c1ccccc1 (stereo in doubt; form 2)
EC50 (Hepatitis C virus [2]; huh-7): 332 nM
EC50 (Hepatitis C virus [3]; huh-7): 27.9 nM
CC50 [1]: > 25000 nM

COC(=O)N[C@@H](C(=O)N1CCC[C@H]1C(=O)Nc1ccc2c(c1)C(C)(C)c1cc(NC(=O)[C@@H]3CCCN3C(=O)[C@H](NC(=O)OC)c3ccccc3)ccc1-2)c1ccccc1
EC50 (Hepatitis C virus [2]; [11]): 0.02 nM
EC50 (Hepatitis C virus [3]; [12]): 0.004 nM
CC50 [1]: > 25000 nM
inhibition at 10 µM (hERG (KCNH2)): 25.7%
remaining at 0.5 h, 1 µM [4]: 95%
EC50 (Cytochrome P450 1A2): > 100000 nM
EC50 (Cytochrome P450 2C9): 269 nM
EC50 (Cytochrome P450 2D6): > 100000 nM
EC50 (Cytochrome P450 2C19): 2940 nM
EC50 (Cytochrome P450 3A4): 1030 nM
half-life [5]: 4.45 h
bioavailability [6]: 13.8%
half-life [7]: 1.62 h

COC(=O)N[C@@H](C(=O)N1CCC[C@H]1C(=O)Nc1ccc(-c2ccc(NC(=O)[C@@H]3CCCN3C(=O)[C@H](NC(=O)OC)c3ccccc3)cc2Cl)c(Cl)c1)c1ccccc1
EC50 (Hepatitis C virus [2]; [11]): 0.01 nM
EC50 (Hepatitis C virus [3]; [12]): 0.007 nM
CC50 [1]: > 25000 nM
inhibition at 10 µM (hERG (KCNH2)): 5.8%
remaining at 0.5 h, 100 µM [8]: 72%
remaining at 1 h, 100 µM [9]: 75%
remaining at 2 h, 100 µM [10]: 70%
remaining at 0.5 h, 1 µM [4]: 96%
EC50 (Cytochrome P450 1A2): 23900 nM
EC50 (Cytochrome P450 2C9): 116 nM
EC50 (Cytochrome P450 2D6): 41200 nM
EC50 (Cytochrome P450 2C19): 1040 nM
EC50 (Cytochrome P450 3A4): 3990 nM
half-life [5]: 6.37 h
bioavailability [6]: 4.99%
half-life [7]: 1.55 h

COC(=O)N[C@@H](C(=O)N1CCC[C@H]1C(=O)Nc1ccc(-c2ccc(NC(=O)[C@@H]3CCCN3C(=O)[C@H](NC(=O)OC)c3ccccc3)cc2C(F)(F)F)c(C(F)(F)F)c1)c1ccccc1 (stereo in doubt; form 3)
EC50 (Hepatitis C virus [2]; huh-7): 24.6 nM
EC50 (Hepatitis C virus [3]; huh-7): 2.4 nM

COC(=O)N[C@@H](C(=O)N1CSC[C@H]1C(=O)Nc1ccc(-c2ccc(NC(=O)[C@@H]3CSCN3C(=O)[C@H](NC(=O)OC)c3ccccc3)cc2)cc1)c1ccccc1
EC50 (Hepatitis C virus [2]; [11]): 15.5 nM
EC50 (Hepatitis C virus [3]; [12]): 0.027 nM
CC50 [1]: > 25000 nM

COC(=O)N[C@@H](C(=O)N1CCC[C@H]1C(=O)Nc1ccc2c(c1)Cc1cc(NC(=O)[C@@H]3CCCN3C(=O)[C@H](NC(=O)OC)c3ccccc3)ccc1-2)c1ccccc1
EC50 (Hepatitis C virus [2]; [11]): 5.6 nM
EC50 (Hepatitis C virus [3]; [12]): 0.009 nM
CC50 [1]: > 25000 nM

COC(=O)N[C@@H](C(=O)N1CCC[C@H]1C(=O)Nc1ccc2c(c1)C(=O)c1cc(NC(=O)[C@@H]3CCCN3C(=O)[C@H](NC(=O)OC)c3ccccc3)ccc1-2)c1ccccc1
EC50 (Hepatitis C virus [2]; [11]): 4.3 nM
EC50 (Hepatitis C virus [3]; [12]): 0.004 nM
CC50 [1]: > 25000 nM

COC(=O)N[C@@H](C(=O)N1CCC[C@H]1C(=O)Nc1ccc(-c2ccc(NC(=O)[C@@H]3CCCN3C(=O)[C@H](NC(=O)OC)c3ccccc3)cc2C)c(C)c1)c1ccccc1
EC50 (Hepatitis C virus [2]; [11]): 0.32 nM
EC50 (Hepatitis C virus [3]; [12]): 0.035 nM
CC50 [1]: > 25000 nM
